Data: ChEMBL document CHEMBL5506013, “Mitochondria-Selective Dicationic Small-Molecule Ligand Targeting G-Quadruplex Structures for Human Colorectal Cancer Therapy” (J Med Chem, 2024)
The source made the active and inactive calls. The rule behind the calls is not given here.

Assays:
Quadruplex DNA [1] = assay: Binding affinity to mito 0.5-16 G4 DNA (unknown origin) assessed as dissociation constant measured upto 450 secs by surface plasmon resonance assay; format: nucleic-acid assay
Procedure, shortened: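 Surface plasmon resonance in buffer at 25 °C. Four G4-mtDNAs (Mito 78, Mito 55, Mito 29, Mito 0.5-16) and the hairpin HP19 served as substrates. Kd was derived from the sensorgrams.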

HCT-116 [2] = assay: Antiproliferative activity against human HCT-116 cells measured after 48 hrs by MTT assay; format: functional, cell-based; details: HCT-116, 48 h
Procedure, shortened: (§1)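 Cells exposed to the ligands for 48 h. Viability was read by MTT, and the IC50 was derived from the response.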

LoVo = assay: Antiproliferative activity against human LoVo cells measured after 48 hrs by MTT assay; format: functional, cell-based; procedure, shortened: as §1
PANC-1 = assay: Antiproliferative activity against human PANC-1 cells measured after 48 hrs by MTT assay; format: functional, cell-based; details: PANC-1, 48 h; procedure, shortened: as §1
Quadruplex DNA [3] = assay: Binding affinity to mito 78 G4 DNA (unknown origin) assessed as dissociation constant measured upto 150 secs by isothermal titration calorimetry assay; format: nucleic-acid assay
[4] = Drug localization in nucleus of living human HCT-116 cells assessed as colocalization at 4 uM incubated for 1 hr by Hoechst33342 staining based analysis; format: ADME, subcellular; details: hct-116, 1 h
HCT-116 [5] = assay: Downregulation of ND4L mRNA level in human HCT-116 cells at 0 to 4 uM measured after 48 hrs by qRT-PCR analysis; format: functional, cell-based; details: dose 0-4 µM
HCT-116 [6] = assay: Downregulation of ND5 mRNA level in human HCT-116 cells at 0 to 4 uM measured after 48 hrs by qRT-PCR analysis; format: functional, cell-based; details: dose 0-4 µM
HCT-116 [7] = assay: Downregulation of COX2 mRNA level in human HCT-116 cells at 0 to 4 uM measured after 48 hrs by qRT-PCR analysis; format: functional, cell-based; details: dose 0-4 µM
HCT-116 [8] = assay: Downregulation of ATP8 protein level in human HCT-116 cells at upto 4 uM incubated for 48 hrs by Western blot analysis; format: functional, cell-based
HCT-116 [9] = assay: Downregulation of mitochondrial respiratory chain complex III level in human HCT-116 cells at upto 4 uM measured after 48 hrs by Western blot analysis; format: functional, cell-based
HCT-116 [10] = assay: Inhibition of glycolysis in human HCT-116 cells assessed as reduction in glucose consumption at upto 4 uM measured after 3 hrs by Seahorse XFe24 analyzer; format: functional, cell-based
HCT-116 [11] = assay: Induction of DNA damage in human HCT-116 assessed as increase in gammaH2AX level at upto 4 uM incubated for 72 hrs by Western blot analysis; format: functional, cell-based
Procedure, shortened: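 HCT116 cells treated with ligand at 0-4 uM for 72 h. Lysates immunoblotted for Lamin B1, p53, p21, p16, gamma-H2A.x, caspase-3 and cleaved caspase-3, with beta-actin as loading control.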

Quadruplex DNA [12] = assay: Binding affinity to Mut 55 G4 DNA (unknown origin) assessed as increase in fluorescence intensity by fluorescence spectrophotometric analysis; format: nucleic-acid assay
Procedure, shortened: (§2)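 Oligonucleotides were pre-annealed at 95 °C for 10 min, then cooled slowly. Ligand (5 uM) was mixed with 20 uM DNA in buffer. Emission was collected over 550–800 nm, and enhancement was taken at 650 nm as F/F0.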

Quadruplex DNA [13] = assay: Binding affinity to Mut 78 G4 DNA (unknown origin) assessed as increase in fluorescence intensity by fluorescence spectrophotometric analysis; format: nucleic-acid assay; procedure, shortened: as §2
DNA = assay: Binding affinity to SS19 DNA (non-G4 DNA) (unknown origin) assessed as change in melting temperature at 5 uM by circular dichroism spectroscopic analysis; format: nucleic-acid assay
[14] = Drug localization in human HCT-116 cells by measuring red foci at 4 uM incubated for 1 hr in presence of FCCP by hoechst33342 staining based analysis; format: ADME, cell-based; details: hct-116, 1 h
Procedure, shortened: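 Pretreatment of live HCT116 cells: FCCP 1 uM for 20 min, cyclosporin A 1 uM for 24 h, DMOG 100 uM for 24 h, or MitoPDS at several concentrations for 3 h (applied after dye loading). Cells loaded with ligand 4 uM (excitation 488 nm) for 1 h and Hoechst33342 1 uM for 30 min. Red foci counted by confocal imaging in 100 cells. Mean ± SEM, t test.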

HCT-116 [15] = assay: Downregulation of lamin B1 level in human HCT-116 cells measured after 72 hrs by immunofluorescence analysis; format: functional, cell-based; details: dose <= 4.0 µM
Procedure, shortened: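 HCT116 cells treated with ligand at 0-4 uM for 72 h. Lamin B1 and Ki67 imaged by immunofluorescence (excitation 635 nm), or lamin B1 probed on Western blot with β-actin as loading control.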

HCT-116 [16] = assay: Upregulation of p21 level in human HCT-116 cells at upto 4 uM measured after 72 hrs by Western blot analysis; format: functional, cell-based
Procedure, shortened: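 HCT116 cells exposed to the ligand at 0–4 µM for 72 h. Lysates were immunoblotted for p21 together with Lamin B1, p53, p16 and γ-H2A.x, with β-actin as the loading reference.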

HCT-116 [17] = assay: Induction of morphological changes in human HCT-116 cells at 4 uM by microscopy based analysis; format: functional, cell-based
Procedure, shortened: (§3)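 HCT116 and HFF1 cells treated with ligand at 4 uM alongside untreated controls. Morphology examined by microscopy at 100x.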

HFF-1 = assay: Induction of morphological changes in human HFF-1 cells at 4 uM by microscopy based analysis; format: functional, cell-based; procedure, shortened: as §3
HCT-116 [18] = assay: Antitumor activity against human HCT-116 cells xenografted in Balb/c nude mouse model assessed as reduction in tumor weight at 5 mg/kg, iv administered every two days for 16 days relative to control; format: functional; parameters: scale not given: the % may be the effect or the level left; details: time 16 day
Procedure, shortened: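 Male Balb/c nude mice carrying HCT116 xenografts, 6 per group. Dosing was intravenous every two days at 5 mg/kg, with a PBS-injected control group. Body weight and tumour growth were tracked. Tumours were excised and weighed after 16 days.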

HCT-116 [19] = assay: Antitumor activity against human HCT-116 cells xenografted in Balb/c nude mouse model assessed as induction of apoptosis at 5 mg/kg, iv administered every two days for 16 days by TUNEL staining based analysis; format: functional, organism-based; details: time 16.0 day
Procedure, shortened: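 Tumours came from HCT116-xenografted male Balb/c nude mice given 5 mg/kg i.v. every two days, or PBS, for 16 days. Tumour tissue sections were stained by TUNEL for apoptosis and by Ki67 immunofluorescence for proliferation, then compared with the control group.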

[20] = Toxicity in BALB/c nude mouse assessed as change in neutrophil count at 5 mg/kg, iv administered every two days for 16 days; format: organism-based; details: in vivo, 384 h, time 16 day
Procedure, shortened: (§4)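 HCT116 xenograft-bearing male Balb/c nude mice (6/group) dosed iv at 5 mg/kg every two days or with PBS. Whole blood collected at sacrifice on day 16 for hematology parameters.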

[21] = Toxicity in BALB/c nude mouse assessed as change in mean red blood cell hemoglobin content at 5 mg/kg, iv administered every two days for 16 days; format: organism-based; details: in vivo, 384 h, time 16 day; procedure, shortened: as §4
[22] = Toxicity in BALB/c nude mouse assessed as effect on heart at 5 mg/kg, iv measured after 16 hrs post injection by H and E staining based analysis; format: organism-based; details: in vivo

For `C(=C\c1ccc2ccccc2[n+]1CCCCCCCC[n+]1c(/C=C/c2ccc(N3CCCCC3)cc2)ccc2ccccc21)/c1ccc(N2CCCCC2)cc1.[I-].[I-]`, the Kd (Quadruplex DNA [1]) was 0.29 µM, the IC50 (HCT-116 [2]) was 3.4 µM and the IC50 (LoVo) was 13.4 µM. For the same compound, the IC50 (PANC-1) was 24.8 µM, the Kd (Quadruplex DNA [3]) was 0.06 µM and the Drug uptake [4] was “Not Active”. The Activity (HCT-116 [5]) was “Active”, the Activity (HCT-116 [6]) was “Active” and the Activity (HCT-116 [7]) was “Active”. The Activity (HCT-116 [8]) was “Active”, the Activity (HCT-116 [9]) was “Active” and the inhibition (HCT-116 [10]) was “Active”. The Activity (HCT-116 [11]) was “Active”, the Activity (Quadruplex DNA [12]) was “inactive” and the Activity (Quadruplex DNA [13]) was “inactive”. For the same compound, the ΔTm (DNA) was 0.5 °C, the Drug uptake [14] was “Not Active” and the Activity (HCT-116 [15]) was “Dose-Dependent Effect”. The Activity (HCT-116 [16]) was “Active”, the Activity (HCT-116 [17]) was “Active” and the Activity (HFF-1) was “Active”. The Activity (HCT-116 [18]) was 70%, the Activity (HCT-116 [19]) was “Active” and the Activity [20] was “Non-Toxic”. For the same compound, the Activity [21] was “Non-Toxic” and the Activity [22] was “Non-Toxic”.
